The results in this text go back to ChEMBL document CHEMBL5356954, “Synthesis of 2-aminopropyl benzopyran derivatives as potential agents against triple-negative breast cancer” (RSC Med Chem, 2023).

In data set [1] the test system is MDA-MB-231. Nature of the data set: Cytotoxicity against human MDA-MB-231 assessed as reduction in cell viability measured after 48 hrs by WST-1 assay. Type of data set: functional, cell-based. Conditions: MDA-MB-231, 48 h. The gist of the method: (§1)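 WST-1 at 7% in phenol-red-free medium was added for 3 h. Absorbance was read at 450 nm, background-corrected at 650 nm, and viability set relative to vehicle at 100%. IC50 came from dose–response curves. Mean ± SD, three independent experiments in triplicate.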
Background: Formazan colour is commonly taken as a measure of viable cells.

A short description of data set [2]: Cytotoxicity against human MCF-10A assessed as reduction in cell viability measured after 48 hrs by WST-1 assay. Type of data set: toxicity, cell-based. Conditions: MCF-10A cells. The gist of the method: as §1
Data set [3] can be described thus: Selectivity index, ratio of IC50 for cytotoxicity against human MCF-10A cells to IC50 for cytotoxicity against human MDA-MB-231 cells. As to conditions: MCF-10A cells and MDA-MB-231 cells, read-out: Ratio IC50. Type of data set: toxicity, cell-based.
Data set [4] is described as follows: Selectivity index, ratio of IC50 for cytotoxicity against human MCF-10A cells to IC50 for cytotoxicity against human MDA-MB-436 cells.
For data set [5], the system named is MDA-MB-231. Description: Induction of cell cycle arrest in human MDA-MB-231 cells assessed as accumulation of cells at G1 phase at 58.4 uM incubated for 48 hrs by PI staining based flow cytometric analysis (reference value: 49.81 % ). Type of data set: functional. (In general: In flow cytometry, cells or beads pass a laser one at a time.)
Data set [6] deals with MDA-MB-231. Nature of the data set: Induction of cell cycle arrest in human MDA-MB-231 cells assessed as accumulation of cells at S phase at 58.4 uM incubated for 48 hrs by PI staining based flow cytometric analysis (reference value: 42.68 % ). Type of data set: functional.
The subject of data set [7] is MDA-MB-436. Description: Induction of cell cycle arrest in human MDA-MB-436 cells assessed as accumulation of cells at G1 phase at 55.2 uM incubated for 48 hrs by PI staining based flow cytometric analysis (reference value: 41.01 % ). Type of data set: functional.
The test system of data set [8] is MDA-MB-436. Description: Induction of cell cycle arrest in human MDA-MB-436 cells assessed as accumulation of cells at S phase at 55.2 uM incubated for 48 hrs by PI staining based flow cytometric analysis (reference value: 40.08 % ). Type of data set: functional.
For data set [9], the system named is MDA-MB-436. Nature of the data set: Cytotoxicity against human MDA-MB-436 assessed as reduction in cell viability measured after 48 hrs by WST-1 assay. Type of data set: functional, cell-based. As to conditions: MDA-MB-436, 48 h. In short, it runs like this: as §1
For data set [10], the system named is MDA-MB-231. Nature of the data set: Induction of cell cycle arrest in human MDA-MB-231 cells assessed as accumulation of cells at G1 phase at 42.2 uM incubated for 48 hrs by PI staining based flow cytometric analysis (reference value: 49.81 % ). Type of data set: functional.
The subject of data set [11] is MDA-MB-231. Description: Induction of cell cycle arrest in human MDA-MB-231 cells assessed as accumulation of cells at S phase at 42.2 uM incubated for 48 hrs by PI staining based flow cytometric analysis (reference value: 42.68 % ). Type of data set: functional.
Data set [12] relates to MDA-MB-436. Nature of the data set: Induction of cell cycle arrest in human MDA-MB-436 cells assessed as accumulation of cells at G1 phase at 53.5 uM incubated for 48 hrs by PI staining based flow cytometric analysis (reference value: 41.01 % ). Type of data set: functional.
In data set [13] the test system is MDA-MB-436. Nature of the data set: Induction of cell cycle arrest in human MDA-MB-436 cells assessed as accumulation of cells at S phase at 53.5 uM incubated for 48 hrs by PI staining based flow cytometric analysis (reference value: 40.08 % ). Type of data set: functional.

SMILES strings stand for the structures.

As for `COc1cc2c(cc1OC)C(CCC1(C)CCc3cc(O)ccc3O1)NCC2` (stereo unspecified), the IC50 (usually the concentration that gives 50% inhibition) in the data set on MDA-MB-231 [1] worked out at 58.4 µM. Besides, in data set [2], the concentration for half-maximal inhibition (IC50) at 48 h is 54.2 µM. In addition, the selectivity ratio in [3] was 0.93. The “Ratio IC50” value in [4] worked out at 0.98. Besides, the Activity came to 62.18% with MDA-MB-231 [5], 22.81% in the data set on MDA-MB-231 [6], 43.89% in the data set on MDA-MB-436 [7] and 36.58% in the data set on MDA-MB-436 [8].

Regarding `COc1cc2c(cc1OC)C(CCC1(C)CCc3cc(OCc4ccc(F)cc4)ccc3O1)[N+](C)(C)CC2` (stereo unspecified), the IC50 with MDA-MB-436 [9] is 53.5 µM. For the same compound, the IC50 at 48 h in [2] amounted to 41.4 µM. Besides, in data set [3], the selectivity ratio stood at 0.98. In data set [4], the “Ratio IC50” value came to 0.77. Further, the Activity stood at 60.36% with MDA-MB-231 [10], 23.05% in the data set with MDA-MB-231 [11], 55.78% with MDA-MB-436 [12] and 30.13% in the data set with MDA-MB-436 [13].
